Laboratory results published in ChEMBL document CHEMBL1938297, “Synthesis, radiofluorination and pharmacological evaluation of a fluoromethyl spirocyclic PET tracer for central σ1 receptors and comparison with fluoroalkyl homologs” (Bioorg Med Chem, 2012).

Legend:
Mus musculus [1] = assay: Biodistribution in CD1 mouse dorsomedial hyphalmus in brain saggital section at 24 MBq, iv at 45 mins by autoradiography; format: ADME, organism-based; settings: in vivo, 0.75 h
Summary of the method: (§1)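 Female CD-1 mouse given [18F]1 (24 MBq) i.v. and sacrificed at 45 min. Brain hemispheres frozen in isopentane (−35 °C), cut into 12 µm sagittal cryosections, thaw-mounted, air-dried and exposed to 18F-sensitive storage phosphor screens. Anterior olfactory bulb served as nontarget region for target-to-nontarget ratios.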

[2] = Biodistribution in CD1 mouse urine at 300 kBq, iv after 60 mins by gamma counting; format: ADME, organism-based; settings: in vivo, 1 h
Summary of the method: (§2)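 Female CD-1 mice received 300 kBq of the radiotracer i.v.; 3–6 animals per time point were anaesthetised at 5, 30, 60 or 120 min p.i. Blood and urine were collected, animals were killed by cervical dislocation, and organs were dissected and weighed. Activity was counted in a calibrated gamma counter and expressed as % injected dose per g wet tissue, mean with SD.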

Lung = assay: Biodistribution in CD1 mouse lung at 300 kBq, iv after 30 mins by gamma counting; format: ADME, organism-based; settings: in vivo, 0.5 h
Summary of the method: (§3)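 Female CD-1 mice received the 18F tracer iv at 300 kBq in 0.9% NaCl containing 5% ethanol; 3–6 animals per time point (5, 30, 60, 120 min p.i.). Animals anaesthetized, blood and urine collected, killed by cervical luxation, organs dissected and weighed, counted in calibrated gamma counter. %ID/g = tissue counts / initial dose counts / tissue weight; mean with SD.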

Mus musculus [3] = assay: Biodistribution in CD1 mouse thymus at 300 kBq, iv after 60 mins by gamma counting; format: ADME, organism-based; settings: in vivo, 1 h; summary of the method: as §2
Pancreas [4] = assay: Biodistribution in CD1 mouse pancreas at 300 kBq, iv after 5 mins by gamma counting; format: ADME, organism-based; settings: in vivo; summary of the method: as §3
Pancreas [5] = assay: Biodistribution in CD1 mouse pancreas at 300 kBq, iv after 120 mins by gamma counting; format: ADME, organism-based; settings: in vivo, 2 h; summary of the method: as §3
Spleen [6] = assay: Biodistribution in CD1 mouse spleen at 300 kBq, iv after 60 mins by gamma counting; format: ADME, organism-based; settings: in vivo, 1 h; summary of the method: as §3
Femur [7] = assay: Biodistribution in CD1 mouse femur at 300 kBq, iv after 30 mins by gamma counting; format: ADME, organism-based; settings: in vivo, 0.5 h
Summary of the method: (§4)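 Female CD-1 mice received [18F]1 (300 kBq) i.v.; 3–6 animals per time point anesthetized at 5, 30, 60 or 120 min p.i., blood and urine collected, animals euthanized by cervical dislocation, organs dissected and weighed. Radioactivity counted in a calibrated gamma counter; % ID/g = tissue counts / initial dose counts / tissue weight; means with SD.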

Spleen [8] = assay: Biodistribution in CD1 mouse spleen at 300 kBq, iv after 5 mins by gamma counting; format: ADME, organism-based; settings: in vivo; summary of the method: as §3
Stomach = assay: Biodistribution in CD1 mouse stomach at 300 kBq, iv after 60 mins by gamma counting; format: ADME, organism-based; settings: in vivo, 1 h; summary of the method: as §3
Spleen [9] = assay: Biodistribution in CD1 mouse spleen at 300 kBq, iv after 120 mins by gamma counting; format: ADME, organism-based; settings: in vivo, 2 h; summary of the method: as §3
[10] = Biodistribution in CD1 mouse intestinal content at 300 kBq, iv after 120 mins by gamma counting; format: ADME, organism-based, Intestine; settings: in vivo, 2 h; summary of the method: as §3
[11] = Biodistribution in CD1 mouse urine at 300 kBq, iv after 120 mins by gamma counting; format: ADME, organism-based; settings: in vivo, 2 h; summary of the method: as §2
Muscle tissue [12] = assay: Biodistribution in CD1 mouse muscle at 300 kBq, iv after 60 mins by gamma counting; format: ADME, organism-based; settings: in vivo, 1 h; summary of the method: as §3
Spleen [13] = assay: Biodistribution in CD1 mouse spleen at 300 kBq, iv after 30 mins by gamma counting; format: ADME, organism-based; settings: in vivo, 0.5 h; summary of the method: as §3
Heart [14] = assay: Biodistribution in CD1 mouse heart at 300 kBq, iv after 5 mins by gamma counting; format: ADME, organism-based; settings: in vivo; summary of the method: as §3
Femur [15] = assay: Biodistribution in CD1 mouse femur at 300 kBq, iv after 5 mins by gamma counting; format: ADME, organism-based; settings: in vivo; summary of the method: as §4
Mus musculus [16] = assay: Biodistribution in CD1 mouse small intestine at 300 kBq, iv after 30 mins by gamma counting; format: ADME, organism-based; settings: in vivo, 0.5 h; summary of the method: as §3
Mus musculus [17] = assay: Biodistribution in CD1 mouse gonads at 300 kBq, iv after 30 mins by gamma counting; format: ADME, organism-based, Gonad; settings: in vivo, 0.5 h; summary of the method: as §4
Mus musculus [18] = assay: Biodistribution in CD1 mouse eye at 300 kBq, iv after 120 mins by gamma counting; format: ADME, organism-based; settings: in vivo, 2 h; summary of the method: as §4
[19] = n-Octanol-phosphate-saline solution partition coefficient, log D of the compound at pH 7.2 by shake-flask method; format: physicochemical
Summary of the method: (§5)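 Shake-flask distribution of the radioligand between n-octanol and aqueous buffer at pH 7.2, either phosphate buffer or phosphate-saline; n = 3.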

Heart [20] = assay: Biodistribution in CD1 mouse heart at 300 kBq, iv after 120 mins by gamma counting; format: ADME, organism-based; settings: in vivo, 2 h; summary of the method: as §3
Muscle tissue [21] = assay: Biodistribution in CD1 mouse muscle at 300 kBq, iv after 30 mins by gamma counting; format: ADME, organism-based; settings: in vivo, 0.5 h; summary of the method: as §3
Mus musculus [22] = assay: Biodistribution in CD1 mouse small intestine at 300 kBq, iv after 120 mins by gamma counting; format: ADME, organism-based; settings: in vivo, 2 h; summary of the method: as §3
Liver [23] = assay: Biodistribution in CD1 mouse liver at 300 kBq, iv after 60 mins by gamma counting; format: ADME, organism-based; settings: in vivo, 1 h; summary of the method: as §3
Femur [24] = assay: Biodistribution in CD1 mouse femur at 300 kBq, iv after 60 mins by gamma counting; format: ADME, organism-based; settings: in vivo, 1 h; summary of the method: as §4
Femur [25] = assay: Biodistribution in CD1 mouse flushed femur at 300 kBq, iv after 60 mins by gamma counting; format: ADME, organism-based; settings: in vivo, 1 h; summary of the method: as §4
[26] = Octanol-phosphate buffer partition coefficient, log D of the compound at pH 7.2 by shake-flask method; format: physicochemical; summary of the method: as §5
Mus musculus [27] = assay: Biodistribution in CD1 mouse thalmic nuclei in brain saggital section at 24 MBq, iv at 45 mins by autoradiography; format: ADME, organism-based; settings: in vivo, 0.75 h
Summary of the method: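 Ex vivo autoradiography: female CD-1 mouse given 18F tracer iv (24 MBq), killed 45 min p.i.; brain hemispheres frozen in isopentane (−35 °C), 12 µm sagittal cryostat sections thaw-mounted, air-dried and exposed to 18F-sensitive phosphor screens. Regional uptake compared with anterior olfactory bulb as nontarget region (target-to-nontarget ratio).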

[28] = Biodistribution in CD1 mouse urine at 300 kBq, iv after 5 mins by gamma counting; format: ADME, organism-based; settings: in vivo; summary of the method: as §2
Mus musculus [29] = assay: Biodistribution in CD1 mouse anterior olfactory bulb in brain saggital section at 24 MBq, iv at 45 mins by autoradiography; format: ADME, organism-based; settings: in vivo, 0.75 h; summary of the method: as §1
Mus musculus [30] = assay: Biodistribution in CD1 mouse large intestine at 300 kBq, iv after 30 mins by gamma counting; format: ADME, organism-based; settings: in vivo, 0.5 h; summary of the method: as §3
Blood = assay: Biodistribution in CD1 mouse blood at 300 kBq, iv after 30 mins by gamma counting; format: ADME, organism-based; settings: in vivo, 0.5 h; summary of the method: as §4
Liver [31] = assay: Biodistribution in CD1 mouse liver at 300 kBq, iv after 5 mins by gamma counting; format: ADME, organism-based; settings: in vivo; summary of the method: as §3
[32] = Chemical stability of the compound in 0.9% NaCl solution at pH 7.2 assessed as compound remaining after 2 hrs by radio-HPLC/TLC analysis; format: physicochemical; settings: read-out: Stability
Summary of the method: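 Radiotracer incubated 120 min at 40 °C in 0.9% NaCl (pH 7.2), phosphate-saline (0.1 M sodium phosphate, 0.15 M NaCl, pH 7.2) or 0.01 M TRIS–HCl (pH 7.4 at 21 °C). Aliquots were taken at set times and analysed by radio-TLC on silica and by gradient radio-HPLC on RP-18 (MeCN/20 mM ammonium acetate, 254 nm), giving % unchanged tracer; n = 2.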

Femur [33] = assay: Biodistribution in CD1 mouse flushed femur at 300 kBq, iv after 30 mins by gamma counting; format: ADME, organism-based; settings: in vivo, 0.5 h; summary of the method: as §4
Mus musculus [34] = assay: Biodistribution in CD1 mouse fat at 300 kBq, iv after 5 mins by gamma counting; format: ADME, organism-based, Adipose tissue; settings: in vivo; summary of the method: as §4

With [18F]CC1OC2(CCN(Cc3ccccc3)CC2)c2ccccc21 (configuration not stated) the Drug uptake (Mus musculus [1]) was “Active”, the Drug uptake [2] was 45.5 % ID/g and the Drug uptake (Lung) was 8.3 % ID/g. The Drug uptake (Mus musculus [3]) was 2.5 % ID/g, the Drug uptake (Pancreas [4]) was 11.22 % ID/g and the Drug uptake (Pancreas [5]) was 11.99 % ID/g. It also gave a Drug uptake (Spleen [6]) of 5.3 % ID/g, a Drug uptake (Femur [7]) of 4.34 % ID/g and a Drug uptake (Spleen [8]) of 6.23 % ID/g. It also gave a Drug uptake (Stomach) of 1.77 % ID/g, a Drug uptake (Spleen [9]) of 4.84 % ID/g and a Drug uptake [10] of 1.96 % ID/g. The Drug uptake [11] was 56.46 % ID/g, the Drug uptake (Muscle tissue [12]) was 0.97 % ID/g and the Drug uptake (Spleen [13]) was 8.85 % ID/g. The Drug uptake (Heart [14]) was 7.33 % ID/g, the Drug uptake (Femur [15]) was 2.32 % ID/g and the Drug uptake (Mus musculus [16]) was 18.82 % ID/g. It also gave a Drug uptake (Mus musculus [17]) of 4.75 % ID/g, a Drug uptake (Mus musculus [18]) of 1.53 % ID/g and a logD [19] of 2.39. It also gave a Drug uptake (Heart [20]) of 3.05 % ID/g, a Drug uptake (Muscle tissue [21]) of 1.67 % ID/g and a Drug uptake (Mus musculus [22]) of 25.9 % ID/g. For the same compound, the Drug uptake (Liver [23]) was 3.98 % ID/g, the Drug uptake (Femur [24]) was 1.75 % ID/g and the Drug uptake (Femur [25]) was 1.18 % ID/g. The logD [26] was 2.45, the Drug uptake (Mus musculus [27]) was “Active” and the Drug uptake [28] was 3.99 % ID/g. For the same compound, the Drug uptake (Mus musculus [29]) was “Active”, the Drug uptake (Mus musculus [30]) was 1.28 % ID/g and the Drug uptake (Blood) was 0.35 % ID/g. The Drug uptake (Liver [31]) was 5.31 % ID/g, the remaining at 2 h [32] was 96.9% and the Drug uptake (Femur [33]) was 1.42 % ID/g. For the same compound, the Drug uptake (Mus musculus [34]) was 1.12 % ID/g.
